The source made the active and inactive calls.
Assays:
[1] = target: Muscarinic acetylcholine receptor M1 (Homo sapiens) (UniProt P11229); test: Binding affinity to human M1 receptor expressed in CHO cells at 10 uM after 90 mins by microbeta counting analysis; type: cell-based
Outline: (§1)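 Primary radioligand displacement screen, run by PDSP/NIMH. Receptor panel includes muscarinic M1–M5. Activity threshold 10 μM. Targets with significant binding went on to secondary Ki assays.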

[2] = target: 5-hydroxytryptamine receptor 1B (Homo sapiens) (UniProt P28222); test: Displacement of [3H]5-CT from human serotonin 5-HT1B receptor expressed in HEK cells at 10 uM after 90 mins by microbeta counting analysis; type: cell-based; conditions: HEK293; outline: as §1
[3] = target: 5-hydroxytryptamine receptor 2A (Homo sapiens) (UniProt P28223); test: Displacement of [3H]ketanserin from human serotonin 5-HT2A receptor expressed in HEKT cells at 10 uM after 90 mins by microbeta counting analysis; type: cell-based; outline: as §1
[4] = target: 5-hydroxytryptamine receptor 3A (Homo sapiens) (UniProt P46098); test: Displacement of [3H]GR65630 from human serotonin 5-HT3 receptor expressed in HEKT cells at 10 uM after 90 mins by microbeta counting analysis; type: cell-based; outline: as §1
[5] = target: Histamine H2 receptor (Homo sapiens) (UniProt P25021); test: Binding affinity to human H2 histamine receptor expressed in HEK cells at 10 uM after 90 mins by microbeta counting analysis; type: cell-based; conditions: HEK293; outline: as §1
[6] = target: D(2) dopamine receptor (Homo sapiens) (UniProt P14416); test: Displacement of [3H]N-methylspiperone from human dopamine D2 receptor at 10 uM after 90 mins by microbeta counting analysis; outline: as §1
[7] = target: Histamine H3 receptor (Homo sapiens) (UniProt Q9Y5N1); test: Displacement of [3H]alpha-methylhistamine from human H3 histamine receptor expressed in HEK cells at 10 uM after 90 mins by microbeta counting analysis; type: cell-based; conditions: HEK293; outline: as §1
[8] = target: Beta-2 adrenergic receptor (Homo sapiens) (UniProt P07550); test: Displacement of [3H]CGP12177 from human adrenergic beta2 receptor expressed in HEK Flp-In cells at 10 uM after 90 mins by microbeta counting analysis; type: cell-based; conditions: HEK293; outline: as §1
[9] = target: 5-hydroxytryptamine receptor 1E (Homo sapiens) (UniProt P28566); test: Displacement of [3H]5-HT from human serotonin 5-HT1E receptor expressed in HEK cells at 10 uM after 90 mins by microbeta counting analysis; type: cell-based; conditions: HEK293; outline: as §1
[10] = target: Histamine H4 receptor (Homo sapiens) (UniProt Q9H3N8); test: Displacement of [3H]histamine from human H4 histamine receptor expressed in HEK cells at 10 uM after 90 mins by microbeta counting analysis; type: cell-based; conditions: HEK293; outline: as §1
[11] = target: Delta-type opioid receptor (Homo sapiens) (UniProt P41143); test: Displacement of [3H]DADLE from delta opioid receptor (unknown origin) expressed in HEK cells at 10 uM after 90 mins by microbeta counting analysis; type: cell-based; conditions: HEK293; outline: as §1
[12] = target: Sodium-dependent noradrenaline transporter (Homo sapiens) (UniProt P23975); test: Displacement of [3H]nisoxetine from NET (unknown origin) expressed in HEK cells at 10 uM after 90 mins by microbeta counting analysis; type: cell-based; conditions: HEK293; outline: as §1
[13] = target: Muscarinic acetylcholine receptor M4 (Homo sapiens) (UniProt P08173); test: Binding affinity to human M4 receptor expressed in CHO cells at 10 uM after 90 mins by microbeta counting analysis; type: cell-based; outline: as §1
[14] = target: D(1A) dopamine receptor (Homo sapiens) (UniProt P21728); test: Displacement of [3H]SCH23390 from human dopamine D1 receptor expressed in HEKT cells at 10 uM after 90 mins by microbeta counting analysis; type: cell-based; outline: as §1
[15] = target: Sodium-dependent serotonin transporter (Homo sapiens) (UniProt P31645); test: Displacement of [3H]citalopram from SERT (unknown origin) expressed in HEK cells at 10 uM after 90 mins by microbeta counting analysis; type: cell-based; conditions: HEK293; outline: as §1
[16] = target: 5-hydroxytryptamine receptor 2C (Homo sapiens) (UniProt P28335); test: Displacement of [3H]Mesulergine from human serotonin 5-HT2C receptor expressed in Flp-IN HEK cells at 10 uM after 90 mins by microbeta counting analysis; type: cell-based; conditions: HEK293; outline: as §1
[17] = target: Alpha-1B adrenergic receptor (Homo sapiens) (UniProt P35368); test: Displacement of [3H]prazosin from adrenergic alpha1B receptor (unknown origin) expressed in HEKT cells at 10 uM after 90 mins by microbeta counting analysis; type: cell-based; outline: as §1
[18] = target: D(3) dopamine receptor (Rattus norvegicus) (UniProt P19020); test: Displacement of [3H]N-methylspiperone from rat dopamine D3 receptor expressed in HEKT cells at 10 uM after 90 mins by microbeta counting analysis; type: cell-based; outline: as §1
[19] = target: Beta-3 adrenergic receptor (Homo sapiens) (UniProt P13945); test: Binding affinity to human adrenergic beta3 receptor expressed in HEK Flp-In cells at 10 uM after 90 mins by microbeta counting analysis; type: cell-based; conditions: HEK293; outline: as §1
DRG neuron = test: Increase in Ca2+ uptake in mouse DRG neurons at 20 ug/ml by Fura-2 dye-based fluorescence microscopy; type: functional
Outline: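 Mouse DRG cells plated in medium with additives and loaded with the Ca2+ dye Fura-2 AM. Compound applied directly at 20 μg/mL. Read-out is the fraction of cells showing a rise in Ca2+ concentration.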

[20] = target: Kappa-type opioid receptor (Homo sapiens) (UniProt P41145); test: Displacement of [3H]U69593 from kappa opioid receptor (unknown origin) expressed in HEK cells at 10 uM after 90 mins by microbeta counting analysis; type: cell-based; conditions: HEK293; outline: as §1
[21] = target: Muscarinic acetylcholine receptor M5 (Homo sapiens) (UniProt P08912); test: Binding affinity to human M5 receptor expressed in CHO cells at 10 uM after 90 mins by microbeta counting analysis; type: cell-based; outline: as §1
[22] = target: Muscarinic acetylcholine receptor M2 (Homo sapiens) (UniProt P08172); test: Binding affinity to human M2 receptor expressed in CHO cells at 10 uM after 90 mins by microbeta counting analysis; type: cell-based; outline: as §1
[23] = target: Alpha-2A adrenergic receptor (Homo sapiens) (UniProt P08913); test: Displacement of [3H]rauwolscine from adrenergic alpha2A receptor (unknown origin) expressed in MDCK cells at 10 uM after 90 mins by microbeta counting analysis; type: cell-based; outline: as §1
[24] = target: Alpha-2B adrenergic receptor (Homo sapiens) (UniProt P18089); test: Displacement of [3H]rauwolscine from adrenergic alpha2B receptor (unknown origin) expressed in HEKT cells at 10 uM after 90 mins by microbeta counting analysis; type: cell-based; outline: as §1
[25] = target: Mu-type opioid receptor (Homo sapiens) (UniProt P35372); test: Displacement of [3H]DAMGO from mu opioid receptor (unknown origin) expressed in HEK cells at 10 uM after 90 mins by microbeta counting analysis; type: cell-based; conditions: HEK293; outline: as §1
[26] = target: 5-hydroxytryptamine receptor 6 (Homo sapiens) (UniProt P50406); test: Displacement of [3H]LSD from human serotonin 5-HT6 receptor expressed in HEK cells at 10 uM after 90 mins by microbeta counting analysis; type: cell-based; conditions: HEK293; outline: as §1
[27] = target: D(4) dopamine receptor (Homo sapiens) (UniProt P21917); test: Displacement of [3H]N-methylspiperone from human dopamine D4 receptor at 10 uM after 90 mins by microbeta counting analysis; outline: as §1
[28] = target: GABA-A receptor; anion channel (Homo sapiens) (UniProt P14867+P47870+P18507+P28472+P48169+Q99928+Q9UN88+P34903+O00591+O14764+Q8N1C3+P18505+P78334+P47869+P31644+Q16445); test: Displacement of [3H]Muscimol from rat GABAA receptor at 10 uM after 90 mins by microbeta counting analysis; type: protein-complex assay; conditions: target entry is the homologue from another species; outline: as §1
[29] = target: Sodium-dependent dopamine transporter (Homo sapiens) (UniProt Q01959); test: Displacement of [3H]WIN35428 from human DAT expressed in HEK cells at 10 uM after 90 mins by microbeta counting analysis; type: cell-based; conditions: HEK293
[30] = target: 5-hydroxytryptamine receptor 2B (Homo sapiens) (UniProt P41595); test: Displacement of [3H]LSD from human serotonin 5-HT2B receptor expressed in HEK cells at 10 uM after 90 mins by microbeta counting analysis; type: cell-based; conditions: HEK293; outline: as §1
[31] = target: Alpha-1D adrenergic receptor (Homo sapiens) (UniProt P25100); test: Displacement of [3H]prazosin from adrenergic alpha1D receptor (unknown origin) at 10 uM after 90 mins by microbeta counting analysis; outline: as §1
[32] = target: Alpha-1A adrenergic receptor (Homo sapiens) (UniProt P35348); test: Displacement of [3H]prazosin from adrenergic alpha1A receptor (unknown origin) at 10 uM after 90 mins by microbeta counting analysis; outline: as §1
[33] = target: 5-hydroxytryptamine receptor 4 (Homo sapiens) (UniProt Q13639); test: Displacement of [3H]GR113808 from human serotonin 5-HT4 receptor at 10 uM after 90 mins by microbeta counting analysis; outline: as §1
[34] = target: D(1B) dopamine receptor (Homo sapiens) (UniProt P21918); test: Displacement of [3H]SCH23390 from human dopamine D5 receptor expressed in HEKT cells at 10 uM after 90 mins by microbeta counting analysis; type: cell-based; outline: as §1
[35] = target: 5-hydroxytryptamine receptor 7 (Homo sapiens) (UniProt P34969); test: Displacement of [3H]LSD from human serotonin 5-HT7 receptor expressed in HEK cells at 10 uM after 90 mins by microbeta counting analysis; type: cell-based; conditions: HEK293; outline: as §1
Rattus norvegicus [36] = species on record: Rattus norvegicus; test: Binding affinity to rat GABAB receptor at 10 uM after 90 mins by microbeta counting analysis; outline: as §1
[37] = target: 5-hydroxytryptamine receptor 1D (Homo sapiens) (UniProt P28221); test: Displacement of [3H]5-CT from human serotonin 5-HT1D receptor expressed in HEKT cells at 10 uM after 90 mins by microbeta counting analysis; type: cell-based; outline: as §1
[38] = target: Sigma non-opioid intracellular receptor 1 (Rattus norvegicus) (UniProt Q9R0C9); test: Displacement of [3H]pentazocine from rat sigma1 receptor at 10 uM after 90 mins by microbeta counting analysis; outline: as §1
[39] = target: 5-hydroxytryptamine receptor 1A (Homo sapiens) (UniProt P08908); test: Displacement of [3H]Way100635 from human serotonin 5-HT1A receptor expressed in CHO cells at 10 uM after 90 mins by microbeta counting analysis; type: cell-based; outline: as §1
[40] = target: Alpha-2C adrenergic receptor (Homo sapiens) (UniProt P18825); test: Displacement of [3H]rauwolscine from adrenergic alpha2C receptor (unknown origin) expressed in MDCK cells at 10 uM after 90 mins by microbeta counting analysis; type: cell-based; outline: as §1
[41] = target: Beta-1 adrenergic receptor (Homo sapiens) (UniProt P08588); test: Binding affinity to human adrenergic beta1 receptor expressed in CHO Flp-In cells at 10 uM after 90 mins by microbeta counting analysis; type: cell-based; outline: as §1
[42] = target: 5-hydroxytryptamine receptor 5A (Homo sapiens) (UniProt P47898); test: Displacement of [3H]LSD from human serotonin 5-HT5A receptor expressed in Flp-In CHO cells at 10 uM after 90 mins by microbeta counting analysis; type: cell-based; outline: as §1
[43] = target: Muscarinic acetylcholine receptor M3 (Homo sapiens) (UniProt P20309); test: Binding affinity to human M3 receptor expressed in CHO Flp-In cells at 10 uM after 90 mins by microbeta counting analysis; type: cell-based; outline: as §1
[44] = target: Histamine H1 receptor (Homo sapiens) (UniProt P35367); test: Displacement of [3H]pyrilamine from human H1 histamine receptor expressed in HEK cells at 10 uM after 90 mins by microbeta counting analysis; type: cell-based; conditions: HEK293; outline: as §1
[45] = target: Voltage-gated L-type calcium channel (Rattus norvegicus, UniProt P22002+Q02485+P27732); test: Binding affinity to rat calcium channel at 10 uM after 90 mins by microbeta counting analysis; conditions: 1.5 h; outline: as §1
Rattus norvegicus [46] = species on record: Rattus norvegicus; test: Displacement of [3H]DTG from rat sigma2 receptor at 10 uM after 90 mins by microbeta counting analysis; outline: as §1

Alpha-2B adrenergic receptor (Homo sapiens), sequence (P18089 whole entry): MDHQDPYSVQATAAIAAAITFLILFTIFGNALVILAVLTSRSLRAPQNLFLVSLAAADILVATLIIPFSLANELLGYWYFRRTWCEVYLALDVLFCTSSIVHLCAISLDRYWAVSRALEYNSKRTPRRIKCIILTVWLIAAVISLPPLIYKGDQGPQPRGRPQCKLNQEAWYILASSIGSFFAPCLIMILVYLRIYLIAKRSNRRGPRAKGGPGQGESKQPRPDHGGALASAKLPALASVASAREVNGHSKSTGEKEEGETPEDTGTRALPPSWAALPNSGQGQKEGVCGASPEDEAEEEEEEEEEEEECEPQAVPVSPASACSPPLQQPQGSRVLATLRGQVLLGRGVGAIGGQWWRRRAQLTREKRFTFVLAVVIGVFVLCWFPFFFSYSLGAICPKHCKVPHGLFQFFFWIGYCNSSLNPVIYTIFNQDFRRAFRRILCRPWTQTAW
Sodium-dependent dopamine transporter (Homo sapiens), sequence (Q01959 whole entry): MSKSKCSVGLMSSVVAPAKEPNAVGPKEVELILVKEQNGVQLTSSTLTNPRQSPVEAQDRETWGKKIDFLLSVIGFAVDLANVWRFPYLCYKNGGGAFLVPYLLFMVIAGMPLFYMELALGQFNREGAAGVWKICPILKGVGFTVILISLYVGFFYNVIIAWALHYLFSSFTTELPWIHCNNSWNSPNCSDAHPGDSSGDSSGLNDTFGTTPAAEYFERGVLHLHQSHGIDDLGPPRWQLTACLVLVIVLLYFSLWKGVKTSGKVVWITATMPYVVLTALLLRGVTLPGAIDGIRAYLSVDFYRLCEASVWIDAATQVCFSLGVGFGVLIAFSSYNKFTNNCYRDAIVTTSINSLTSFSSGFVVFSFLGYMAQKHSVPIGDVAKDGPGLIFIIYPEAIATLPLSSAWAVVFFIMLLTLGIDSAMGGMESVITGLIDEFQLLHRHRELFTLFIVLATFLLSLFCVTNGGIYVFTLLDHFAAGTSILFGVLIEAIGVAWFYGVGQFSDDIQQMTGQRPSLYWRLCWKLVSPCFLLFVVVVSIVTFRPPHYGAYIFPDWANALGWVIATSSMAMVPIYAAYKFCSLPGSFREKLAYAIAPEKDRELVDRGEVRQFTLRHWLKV
Muscarinic acetylcholine receptor M1 (Homo sapiens), sequence (P11229 whole entry): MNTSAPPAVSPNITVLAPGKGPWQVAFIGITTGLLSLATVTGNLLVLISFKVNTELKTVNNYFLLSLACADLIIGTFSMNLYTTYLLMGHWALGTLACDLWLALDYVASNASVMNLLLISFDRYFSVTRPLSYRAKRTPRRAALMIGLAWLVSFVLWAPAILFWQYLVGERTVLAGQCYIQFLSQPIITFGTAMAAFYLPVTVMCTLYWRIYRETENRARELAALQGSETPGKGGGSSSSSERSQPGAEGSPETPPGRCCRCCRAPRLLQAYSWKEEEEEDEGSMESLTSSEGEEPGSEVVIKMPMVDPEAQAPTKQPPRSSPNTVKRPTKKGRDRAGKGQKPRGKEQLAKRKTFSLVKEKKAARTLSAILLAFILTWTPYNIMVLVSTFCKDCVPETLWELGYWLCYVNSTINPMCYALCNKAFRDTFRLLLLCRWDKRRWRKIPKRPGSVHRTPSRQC
D(2) dopamine receptor (Homo sapiens), sequence (P14416 whole entry): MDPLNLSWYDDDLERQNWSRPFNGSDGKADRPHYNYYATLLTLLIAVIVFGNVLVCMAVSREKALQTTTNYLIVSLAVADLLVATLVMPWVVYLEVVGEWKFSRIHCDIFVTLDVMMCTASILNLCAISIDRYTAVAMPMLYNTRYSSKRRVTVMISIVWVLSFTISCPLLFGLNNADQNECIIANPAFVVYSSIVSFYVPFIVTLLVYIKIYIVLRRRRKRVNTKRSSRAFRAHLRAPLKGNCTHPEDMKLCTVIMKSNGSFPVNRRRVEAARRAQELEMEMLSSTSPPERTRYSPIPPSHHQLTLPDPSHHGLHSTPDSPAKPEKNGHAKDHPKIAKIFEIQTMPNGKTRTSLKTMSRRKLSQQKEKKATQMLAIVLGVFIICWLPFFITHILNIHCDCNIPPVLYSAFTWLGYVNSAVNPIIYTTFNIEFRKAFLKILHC
Histamine H1 receptor (Homo sapiens), sequence (P35367 whole entry): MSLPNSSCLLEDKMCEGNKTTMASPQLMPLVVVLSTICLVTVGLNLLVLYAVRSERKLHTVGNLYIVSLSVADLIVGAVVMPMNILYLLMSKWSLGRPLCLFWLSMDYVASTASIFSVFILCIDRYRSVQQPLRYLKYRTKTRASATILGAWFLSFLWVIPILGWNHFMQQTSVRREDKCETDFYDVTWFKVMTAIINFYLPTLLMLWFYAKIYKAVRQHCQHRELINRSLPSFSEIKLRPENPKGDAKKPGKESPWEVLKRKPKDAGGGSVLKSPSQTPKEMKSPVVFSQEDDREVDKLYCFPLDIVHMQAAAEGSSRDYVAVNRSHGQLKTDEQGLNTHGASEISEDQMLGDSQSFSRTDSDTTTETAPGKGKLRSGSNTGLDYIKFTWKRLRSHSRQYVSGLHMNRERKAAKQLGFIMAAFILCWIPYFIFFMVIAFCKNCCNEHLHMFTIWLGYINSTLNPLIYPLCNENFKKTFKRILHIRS
5-hydroxytryptamine receptor 1A (Homo sapiens), sequence (P08908 whole entry): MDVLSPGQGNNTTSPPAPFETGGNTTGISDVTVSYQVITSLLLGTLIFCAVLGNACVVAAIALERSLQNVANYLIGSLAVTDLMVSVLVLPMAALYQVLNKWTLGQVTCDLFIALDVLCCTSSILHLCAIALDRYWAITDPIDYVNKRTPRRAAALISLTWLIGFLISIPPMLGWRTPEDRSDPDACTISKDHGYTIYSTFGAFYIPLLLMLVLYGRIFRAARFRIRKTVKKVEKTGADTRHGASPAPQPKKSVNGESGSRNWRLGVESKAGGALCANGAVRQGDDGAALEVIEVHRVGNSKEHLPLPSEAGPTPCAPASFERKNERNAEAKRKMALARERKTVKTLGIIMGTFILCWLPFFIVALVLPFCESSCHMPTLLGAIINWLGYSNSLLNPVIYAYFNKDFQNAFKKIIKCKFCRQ
Muscarinic acetylcholine receptor M2 (Homo sapiens), sequence (P08172 whole entry): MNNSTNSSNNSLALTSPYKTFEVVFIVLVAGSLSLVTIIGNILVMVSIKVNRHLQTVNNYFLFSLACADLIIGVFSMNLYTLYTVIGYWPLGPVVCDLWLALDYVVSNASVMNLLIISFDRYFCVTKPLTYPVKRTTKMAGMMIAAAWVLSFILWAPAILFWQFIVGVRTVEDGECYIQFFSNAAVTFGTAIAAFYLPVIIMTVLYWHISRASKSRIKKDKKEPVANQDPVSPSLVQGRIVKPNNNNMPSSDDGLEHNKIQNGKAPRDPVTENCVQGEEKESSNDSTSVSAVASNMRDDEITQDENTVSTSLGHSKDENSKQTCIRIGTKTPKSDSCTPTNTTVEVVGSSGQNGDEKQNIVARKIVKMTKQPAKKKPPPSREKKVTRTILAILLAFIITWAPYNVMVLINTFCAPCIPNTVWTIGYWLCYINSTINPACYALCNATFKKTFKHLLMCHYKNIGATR
5-hydroxytryptamine receptor 2A (Homo sapiens), sequence (P28223 whole entry): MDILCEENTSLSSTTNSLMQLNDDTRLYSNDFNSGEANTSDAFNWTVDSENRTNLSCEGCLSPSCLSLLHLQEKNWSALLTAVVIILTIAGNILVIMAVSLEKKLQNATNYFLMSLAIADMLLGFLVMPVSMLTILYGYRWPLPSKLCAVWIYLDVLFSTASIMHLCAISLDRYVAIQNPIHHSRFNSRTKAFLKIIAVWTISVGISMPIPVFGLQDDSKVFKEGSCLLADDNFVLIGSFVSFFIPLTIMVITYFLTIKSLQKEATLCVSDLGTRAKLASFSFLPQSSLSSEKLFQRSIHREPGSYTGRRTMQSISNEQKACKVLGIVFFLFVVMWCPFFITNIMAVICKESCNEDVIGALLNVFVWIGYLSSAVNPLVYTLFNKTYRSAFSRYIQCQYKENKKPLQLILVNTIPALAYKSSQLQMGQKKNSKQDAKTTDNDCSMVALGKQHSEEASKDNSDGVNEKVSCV
Kappa-type opioid receptor (Homo sapiens), sequence (P41145 whole entry): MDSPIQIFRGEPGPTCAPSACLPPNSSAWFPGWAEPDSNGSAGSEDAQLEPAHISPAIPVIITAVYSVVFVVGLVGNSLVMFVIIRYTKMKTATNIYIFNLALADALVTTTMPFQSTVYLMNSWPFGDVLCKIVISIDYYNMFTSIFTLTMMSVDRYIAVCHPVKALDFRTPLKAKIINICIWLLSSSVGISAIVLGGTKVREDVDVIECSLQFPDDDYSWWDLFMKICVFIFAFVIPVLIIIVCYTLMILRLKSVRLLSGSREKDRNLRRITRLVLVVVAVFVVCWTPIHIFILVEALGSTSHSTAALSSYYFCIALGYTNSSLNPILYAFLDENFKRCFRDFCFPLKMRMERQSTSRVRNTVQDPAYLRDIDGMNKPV
Delta-type opioid receptor (Homo sapiens), sequence (P41143 whole entry): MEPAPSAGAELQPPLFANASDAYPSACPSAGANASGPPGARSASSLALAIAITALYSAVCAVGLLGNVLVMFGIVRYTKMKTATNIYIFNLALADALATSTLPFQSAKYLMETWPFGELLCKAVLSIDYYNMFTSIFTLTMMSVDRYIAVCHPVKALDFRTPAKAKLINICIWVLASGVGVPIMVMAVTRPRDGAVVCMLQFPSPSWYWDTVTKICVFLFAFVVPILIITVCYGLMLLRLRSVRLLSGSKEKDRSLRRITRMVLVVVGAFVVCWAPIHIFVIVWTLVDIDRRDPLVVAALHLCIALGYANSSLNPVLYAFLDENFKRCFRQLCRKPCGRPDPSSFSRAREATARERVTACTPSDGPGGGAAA
5-hydroxytryptamine receptor 1B (Homo sapiens), sequence (P28222 whole entry): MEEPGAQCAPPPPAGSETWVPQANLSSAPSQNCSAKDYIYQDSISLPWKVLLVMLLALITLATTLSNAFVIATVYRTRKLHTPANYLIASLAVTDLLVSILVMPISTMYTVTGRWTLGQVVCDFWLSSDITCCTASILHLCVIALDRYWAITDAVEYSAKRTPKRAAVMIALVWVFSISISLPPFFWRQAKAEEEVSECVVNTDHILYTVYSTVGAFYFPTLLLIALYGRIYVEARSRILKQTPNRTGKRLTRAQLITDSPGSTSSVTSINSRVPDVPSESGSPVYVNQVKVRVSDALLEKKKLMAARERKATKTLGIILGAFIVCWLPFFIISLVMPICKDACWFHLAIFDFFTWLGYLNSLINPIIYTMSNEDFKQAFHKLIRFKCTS

Activity [1]: inactive
Activity [2]: inactive
Activity [3]: inactive
Activity [4]: inactive
Activity [5]: inactive
Activity [6]: inactive
Activity [7]: inactive
Activity [8]: inactive
Activity [9]: inactive
Activity [10]: inactive
Activity [11]: inactive
Activity [12]: inactive
Activity [13]: inactive
Activity [14]: inactive
Activity [15]: inactive
Activity [16]: inactive
Activity [17]: inactive
Activity [18]: inactive
Activity [19]: inactive
Activity [20]: inactive
Activity [21]: inactive
Activity [22]: inactive
Activity [23]: inactive
Activity [24]: inactive
Activity [25]: inactive
Activity [26]: inactive
Activity [27]: inactive
Activity [28]: inactive
Activity [29]: inactive
Activity [30]: inactive
Activity [31]: inactive
Activity [32]: inactive
Activity [33]: inactive
Activity [34]: inactive
Activity [35]: inactive
Activity (Rattus norvegicus [36]): inactive
Activity [37]: inactive
Activity [38]: inactive
Activity [39]: inactive
Activity [40]: inactive
Activity [41]: inactive
Activity [42]: inactive
Activity [43]: inactive
Activity [44]: inactive
Activity [45]: Not Active
Activity (Rattus norvegicus [46]): inactive
SMILES: COC(=O)CCc1cc2cc(C)oc(=O)c2c(O)c1O
Activity (DRG neuron): Active
